This passage reports Activity, Ratio and inhibition results from ChEMBL document CHEMBL1629474, “Massive screening yields novel and selective Trypanosoma cruzi triosephosphate isomerase dimer-interface-irreversible inhibitors with anti-trypanosomal activity” (Eur J Med Chem, 2010).

The structures appear in SMILES notation. The source made the active and inactive calls. The rule behind the calls is not given here. Bounds are passed on as bounds.

In experiment [1] the test system is Trypanosoma cruzi. Nature of the experiment: Antiparasitic activity against Trypanosoma cruzi T2 epimastigotes assessed as growth inhibition at 25 uM after 5 days. It is filed as functional. The gist of the method:
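Late-log epimastigotes were grown axenically at 28 °C in BHI-tryptose with 5% fetal calf serum and seeded at 2×10^6/mL in medium containing compound (DMSO stock; final DMSO ≤1%, 1% DMSO control). Growth was read as A590 at day 0 and day 5. Inhibition = {1 − [(Ap − A0p)/(Ac − A0c)]} × 100. Means of two experiments.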

A short description of experiment [2]: Selectivity for Trypanosoma cruzi triosephosphate isomerase over human triosephosphate isomerase.
The target of experiment [3] is Triosephosphate isomerase, glycosomal (Trypanosoma cruzi) (UniProt P52270). Description: Inhibition of Trypanosoma cruzi triosephosphate isomerase at 400 uM after 2 hrs. The gist of the method: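 Recombinant E. coli-expressed enzyme, dialyzed into 100 mM triethanolamine/10 mM EDTA pH 7.4, was incubated with compound (DMSO stock) in 100 mM triethanolamine, 10 mM EDTA, pH 7.4, 10% DMSO at 36 °C for 2 h. An aliquot was then assayed for activity (glyceraldehyde 3-phosphate to dihydroxyacetone phosphate, α-glycerol phosphate dehydrogenase-coupled) with 5 ng enzyme. Irreversible inhibition was scored as loss of activity; means of two experiments.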
Chain of Triosephosphate isomerase, glycosomal (Trypanosoma cruzi) (P52270 whole entry): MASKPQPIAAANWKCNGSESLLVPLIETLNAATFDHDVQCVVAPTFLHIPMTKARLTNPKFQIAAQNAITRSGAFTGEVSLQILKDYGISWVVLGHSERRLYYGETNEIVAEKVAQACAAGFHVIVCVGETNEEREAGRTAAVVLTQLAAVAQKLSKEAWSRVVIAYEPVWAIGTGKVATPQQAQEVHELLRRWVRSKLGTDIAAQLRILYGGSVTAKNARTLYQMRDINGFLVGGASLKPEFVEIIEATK

`CCCCNC(=O)c1ccc2no[n+]([O-])c2c1`: in experiment [1], the result was Active. The Ratio in experiment [2] was over 4. The inhibition (commonly the drop in the measured response relative to a control, in per cent) in experiment [3] worked out at 12%.

As to `CC1(C)[N+]([O-])=c2ccc(/C=C/c3ccccc3)cc2=[N+]1[O-]`, the outcome in experiment [1] was Active. In addition, the Ratio in experiment [2] was over 4. For the same compound, in experiment [3], the inhibition was 0%.

In the case of `O=[N+]([O-])c1ccc2c(c1)c(OCc1ccccc1)nn2CCOCCN1CCN(C/C=C/c2ccccc2)CC1`, the outcome in experiment [1] was Active. In experiment [2], the Ratio was over 4. This compound also gave an inhibition in experiment [3] of 18%.

`NS(=O)(=O)NCc1ccccc1`: the result in experiment [1] was Active. In experiment [2], the Ratio is over 4. This compound gave an inhibition in experiment [3] of 0%.

For the compound `O=Cc1ccc(OCc2ccc3no[n+]([O-])c3c2)cc1`, the result in experiment [1] was Active. Moreover, the Ratio in experiment [2] was over 4. This compound had an inhibition in experiment [3] of 0%.

`O=S(=O)(NCc1ccccc1)NCc1ccccc1`: the outcome in experiment [1] was Active. Further, the Ratio in experiment [2] is over 4. The compound also came in with an inhibition in experiment [3] of 76%.

For the compound `C=CCNC(=S)N/N=C/c1ccc2no[n+]([O-])c2c1`, in experiment [1], the result was Active. In addition, the Ratio in experiment [2] was over 4. The same compound returned an inhibition in experiment [3] of 14%.

Take `COC(=O)N/N=C/c1ccc([N+](=O)[O-])o1`: the outcome in experiment [1] was Active. Further, the Ratio in experiment [2] was over 4. Also, the inhibition in experiment [3] came to 0%.

Take `Cc1c(/C=C/c2ccc(N(C)C)cc2)[n+]([O-])cn[n+]1[O-]`: in experiment [1], the outcome was Active. Moreover, in experiment [2], the Ratio was over 4. In experiment [3], this compound had an inhibition of 26%.

Consider `C=CCNC(=S)N/N=C/c1cccs1`, for which, in experiment [1], the outcome was Active. Also, the Ratio in experiment [2] was over 4. For the same compound, the inhibition in experiment [3] amounted to 2%.

Take `Cc1nnc[n+]([O-])c1/C=C/c1ccc([N+](=O)[O-])o1`: the outcome in experiment [1] was Active. Moreover, the Ratio in experiment [2] is over 4. This compound yielded an inhibition in experiment [3] of 38%.

Consider `CCNC(=S)N/N=C/C=C/c1ccc([N+](=O)[O-])o1`, for which the outcome in experiment [1] was Active. For the same compound, in experiment [2], the Ratio was over 4. This compound also had an inhibition in experiment [3] of 21%.

For the compound `O=C(/C=C/c1ccc([N+](=O)[O-])o1)NC12CC3CC(CC(C3)C1)C2`, in experiment [1], the outcome was Active. The Ratio in experiment [2] is over 4. In addition, the inhibition in experiment [3] turned out to be 16%.

For `[O-][n+]1onc2ccc(CN3CCN(C/C=C/c4ccccc4)CC3)cc21`, the outcome in experiment [1] was Active. Also, in experiment [2], the Ratio was over 4. The inhibition in experiment [3] was 0%.

`COC(=O)N/N=C/c1ccc2no[n+]([O-])c2c1`: the result in experiment [1] was Active. In addition, the Ratio in experiment [2] was over 4. Moreover, the inhibition in experiment [3] worked out at 3%.

Turning to `O=C(/C=C/c1cccs1)c1ccccc1O`, the outcome in experiment [1] was Active. Moreover, in experiment [2], the Ratio was over 4. The compound also had an inhibition in experiment [3] of 25%.

Regarding `[O-][n+]1onc2ccc(CSCCO)cc21`, the result in experiment [1] was Active. The Ratio in experiment [2] is over 4. Besides, the inhibition in experiment [3] turned out to be 0%.

For `CCCCCCN/N=C/c1no[n+]([O-])c1C`, in experiment [1], the outcome was Active. Further, in experiment [2], the Ratio is over 4. For the same compound, the inhibition in experiment [3] turned out to be 55%.

As to `O=[N+]([O-])c1ccc(N2CCSCC2)c([N+](=O)[O-])c1`, in experiment [1], the result was Active. Besides, the Ratio in experiment [2] was over 4. For the same compound, the inhibition in experiment [3] amounted to 20%.

As to `CC1(C)[N+]([O-])=c2ccc(C3OCCO3)cc2=[N+]1[O-]`, the result in experiment [1] was Active. Besides, the Ratio in experiment [2] was over 4. The inhibition in experiment [3] was 36%.

Take `COCCNC(=O)N/N=C/c1ccc([N+](=O)[O-])s1`: the outcome in experiment [1] was Active. Besides, in experiment [2], the Ratio is over 4. In experiment [3], this compound returned an inhibition of 15%.

For `CCCCNC(=O)N/N=C/c1c(C)no[n+]1[O-]`, the result in experiment [1] was Active. The Ratio in experiment [2] is over 4. In experiment [3], this compound displayed an inhibition of 2%.

Turning to `O=C(O)c1ccc(-c2nsc(CO)n2)cc1`, the result in experiment [1] was Active. Also, the Ratio in experiment [2] is over 4. Besides, the inhibition in experiment [3] came out at 15%.

For the compound `COCCNC(=O)N/N=C/c1ccc2no[n+]([O-])c2c1`, in experiment [1], the result was Active. Besides, the Ratio in experiment [2] was over 4. Besides, in experiment [3], the inhibition was determined as 3%.

Consider `[O-][N+]1=c2cc(Cl)c(Cl)cc2=[N+]([O-])C12CCCC2`, for which the result in experiment [1] was Active. For the same compound, in experiment [2], the Ratio is over 4. In addition, the inhibition in experiment [3] is 56%.

As to `CCCCNC(=O)N/N=C/C=C/c1ccc([N+](=O)[O-])o1`, the result in experiment [1] was Active. For the same compound, the Ratio in experiment [2] is over 4. In addition, in experiment [3], the inhibition is 1%.

For the compound `Cc1c(C)[n+]([O-])c2cc(C=O)ccc2[n+]1[O-]`, the result in experiment [1] was Active. Further, in experiment [2], the Ratio was over 4. Also, the inhibition in experiment [3] worked out at 11%.

Consider `[O-][N+]1=c2ccc(Br)cc2=[N+]([O-])C12CCCC2`, for which, in experiment [1], the outcome was Active. Moreover, in experiment [2], the Ratio is over 4. In experiment [3], the inhibition came to 23%.

With `[O-][n+]1onc2ccc(/C=C/[S+]([O-])c3ccccc3)cc21` (stereo not given), in experiment [1], the result was Active. In experiment [2], the Ratio was over 4. Besides, the inhibition in experiment [3] was determined as 28%.

Regarding `CC1(C)[N+]([O-])=c2ccc(/C=C/c3ccc4c(c3)OCO4)cc2=[N+]1[O-]`, the outcome in experiment [1] was Active. The Ratio in experiment [2] was over 4. In experiment [3], this compound yielded an inhibition of 23%.

On to `O=C(/C=C/c1ccc([N+](=O)[O-])o1)N1CCN(C/C=C/c2ccccc2)CC1`, for which the outcome in experiment [1] was Active. Further, the Ratio in experiment [2] was over 4. In experiment [3], this compound registered an inhibition of 0%.

In the case of `Cc1c(CNc2cccc3ccccc23)no[n+]1[O-]`, the outcome in experiment [1] was Active. For the same compound, in experiment [2], the Ratio is over 4. Besides, the inhibition in experiment [3] was 41%.

For the compound `[O-][n+]1onc2ccc(CBr)cc21`, in experiment [1], the outcome was Active. Also, the Ratio in experiment [2] is over 4. The compound also yielded an inhibition in experiment [3] of 10%.

With `Nc1ccc2c(c1)[n+]([O-])c1cc(Cl)ccc1[n+]2[O-]`, in experiment [1], the result was Active. Also, the Ratio in experiment [2] was over 4. The inhibition in experiment [3] was determined as 64%.

Regarding `CC(=O)CC(=O)Nc1ccccc1`, the result in experiment [1] was Active. The Ratio in experiment [2] is over 4. In experiment [3], this compound showed an inhibition of 17%.

On to `CSc1ccc(/C=C/C(=O)c2ccccc2)cc1`, for which the outcome in experiment [1] was Active. Besides, the Ratio in experiment [2] was over 4. In experiment [3], this compound returned an inhibition of 14%.

`Cc1ccc(-n2cc(C)[n+]([O-])c2)cc1`: the outcome in experiment [1] was Active. Also, the Ratio in experiment [2] was over 4. For the same compound, in experiment [3], the inhibition is 13%.

On to `O=C(/C=C/c1ccco1)N1CCN(C/C=C/c2ccccc2)CC1`, for which the outcome in experiment [1] was Active. For the same compound, the Ratio in experiment [2] is over 4. Besides, the inhibition in experiment [3] stood at 0%.

`[O-][n+]1onc(-c2ccccc2)c1CO` showed an inhibition in experiment [3] of 23%.

Take `[O-][n+]1onc2ccc(/C=C/c3ccccc3)cc21`: in experiment [1], the outcome was Active. In experiment [2], the Ratio was over 4. For the same compound, the inhibition in experiment [3] was found to be 66%.

Consider `CCOC(=O)c1c(-c2ccccc2)[n+]([O-])c2ccc(CN3CCN(C/C=C/c4ccccc4)CC3)cc2[n+]1[O-]`, for which the outcome in experiment [1] was Active. The Ratio in experiment [2] is over 4. In addition, the inhibition in experiment [3] was 12%.

On to `N#Cc1c2ccccc2[n+]([O-])n1-c1ccc([N+](=O)[O-])cc1`, for which the outcome in experiment [1] was Active. Besides, in experiment [2], the Ratio is over 4. The compound also registered an inhibition in experiment [3] of 29%.

`Cc1nnc[n+]([O-])c1/C=C/c1ccc([N+](=O)[O-])s1`: the result in experiment [1] was Active. In addition, the Ratio in experiment [2] is over 4. In addition, the inhibition in experiment [3] is 28%.

As for `O=C1C(=Cc2ccc([N+](=O)[O-])cc2)C(=O)N(C2CCCCC2)S(=O)(=O)N1C1CCCCC1`, the outcome in experiment [1] was Active. Besides, in experiment [2], the Ratio was over 4. In experiment [3], this compound displayed an inhibition of 51%.

With `[O-][N+]1=c2ccccc2=[N+]([O-])C12CCCC2`, the outcome in experiment [1] was Active. Further, the Ratio in experiment [2] was over 4. The inhibition in experiment [3] was 12%.

Regarding `Cc1ccc2c(c1)=[N+]([O-])C(C)[N+]=2[O-]` (stereo not given), the result in experiment [1] was Active. Also, the Ratio in experiment [2] is over 4. This compound also gave an inhibition in experiment [3] of 18%.

Consider `O=[N+]([O-])c1ccc2c(c1)[n+]([O-])c1n2CCC1`, for which the result in experiment [1] was Active. For the same compound, the Ratio in experiment [2] is over 4. The compound also showed an inhibition in experiment [3] of 35%.

Take `Cc1c(C(=O)Nc2ccccc2)[n+]([O-])c2cc(CNC/C=C/c3ccccc3)ccc2[n+]1[O-]`: the result in experiment [1] was Active. In experiment [2], the Ratio is over 4. In experiment [3], this compound returned an inhibition of 23%.

As for `Cc1ccc2c(c1)[n+]([O-])c(C)n2O`, in experiment [1], the result was Active. In addition, the Ratio in experiment [2] is over 4. Also, the inhibition in experiment [3] was 6%.

As for `O=[N+]([O-])c1ccc(/N=C/c2ccccc2[N+](=O)[O-])cc1`, the result in experiment [1] was Active. For the same compound, in experiment [2], the Ratio is over 4. In experiment [3], the inhibition is 34%.

Turning to `C=CCNC(=S)N/N=C/c1ccc([N+](=O)[O-])s1`, the outcome in experiment [1] was Active. Also, the Ratio in experiment [2] is over 4. Besides, the inhibition in experiment [3] amounted to 58%.

On to `COc1ccc(/C=C/c2c(C)[n+]([O-])nc[n+]2[O-])cc1`, for which the result in experiment [1] was Active. In addition, the Ratio in experiment [2] is over 4. Besides, the inhibition in experiment [3] was 27%.

In turn, `CC(=O)Oc1c(C)c(C)c2c(c1C)CCC(C)(C(=O)NCCO[N+](=O)[O-])O2` (stereo not given) returned an inhibition in experiment [3] of 7%.
